The nature of series [1]: Pharmacokinetic study: plasma and brain concentration after a single oral dose. It is filed as in vivo, SD rats. The settings on record: for Kp: male, SD, rat, brain/plasma, po. The gist of the method: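 Male SD rats (219.0–260.5 g), fasted overnight until 4 h post-dose, given one oral dose of 10, 15 or 55 mg/kg depending on compound. n=3 per time point (0.25–24 h). Jugular blood in K2EDTA; plasma by spinning at 4 °C. Brains taken after decapitation, homogenised in 3-fold saline. Samples precipitated with acetonitrile plus internal standards, then LC-MS/MS. Brain/plasma ratio calculated at Cmax.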

Another series has as its system SU-DHL-6 cells. As to the kind of experiment: Apoptosis assay. The series is classed as cell-based. The gist of the method:
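SU-DHL-6 cells kept in RPMI 1640 with 10% heat-inactivated FBS and penicillin/streptomycin at 37 °C, 5% CO2. Seeded at 4×10^5/mL and left 24 h, then exposed to one of three concentrations of test compound, or DMSO control, for 24 or 48 h. Stained with Annexin V/7-AAD and read by flow cytometry. Live, early apoptotic and late apoptotic/dead populations counted.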

Series [2] in a line: Ibrutinib concentration in CSF of a PCNSL patient. It is filed as in vivo. The settings on record: human, po, 560 mg.
Another series has as its system PCNSL. The settings on record: cited from earlier work.
The mark [3] stands for this setting: phase II, monotherapy 560 mg/day, intent-to-treat analysis.

In general, Kp refers to tissue or fluid exposure divided by exposure in the circulation.

Where two headings read alike, the source gives them in different places.

As for `C=CC(=O)N1CCC([C@@H]2CCNc3c(C(N)=O)c(-c4ccc(Oc5ccccc5)cc4)nn32)CC1` [zanubrutinib], the “Unbound concentration in brain” value in series [1] (SD rats, 15 mg/kg orally, 4 hours after administration) is listed as “below the limit of detection”. Moreover, the Kp in series [1] worked out at 0.035. In addition, in the series on SU-DHL-6 cells (SU-DHL-6, 50 µM, after another 24 hours (48 h)), the Pro-apoptosis effect entry is “maintained”. Moreover, the Induction of apoptosis entry in the series on SU-DHL-6 cells (SU-DHL-6, 24 hours, 0.5 µM or higher) is listed as “good ability in inducing cell apoptosis”; with SU-DHL-6 cells (SU-DHL-6, lower concentration, after another 24 hours (48 h)), “cells recovered from apoptosis”.
`C=CC(=O)N1CCC[C@@H](n2nc(-c3ccc(Oc4ccccc4)cc3)c3c(N)ncnc32)C1` [ibrutinib] gave a concentration at 2 h in series [2] of 0.309 ng/mL. Also, the Disease control rate is reported as 70% in the series on PCNSL (phase II, monotherapy 560 mg/day, evaluable patients) and 62% in the series on PCNSL (setting [3]). Also, in the series with PCNSL (setting [3]), the Stable diseases is on record as 10%. Also, the “Objective response rate (ORR)” value in the series on PCNSL (recurrent PCNSL patients, single drug, two clinical trials) is given as 50–70%. Also, the Clinical responses in the series with PCNSL (refractory and recurrent PCNSL, 10 of 13 patients) is listed as 77%. Besides, in the series with PCNSL (refractory and recurrent PCNSL, cohort of 13), the “Patients who achieved CR” value was “five”. For the same compound, the Kp in series [1] turned out to be 0.098. Also, the Induction of apoptosis entry with SU-DHL-6 cells (SU-DHL-6, 0.5 µM) is reported as “not observed”; with SU-DHL-6 cells (SU-DHL-6, 5 µM, 24 and 48 hours) it was “subtle”; in the series on SU-DHL-6 cells (SU-DHL-6, 50 µM, 24 and 48 hours) it was “prominent”.
`CC#CC(=O)N1CC[C@@H](n2c(=O)n(-c3ccc(Oc4ccccc4)cc3)c3c(N)ncnc32)C1` [tirabrutinib]: the ORR rate in the series with PCNSL (phase I/II trial, relapsed/refractory PCNSL patients) is given as 64%. The compound also displayed a Kp in series [1] of 0.085. Moreover, the Induction of apoptosis result in the series with SU-DHL-6 cells (SU-DHL-6, three concentrations, 24 or 48 hours) is on record as “only induced when cells were treated with high dose tirabrutinib for a relatively longer period of time (50 µM, 48 h)”.

These data come from publication PMC8798964 (Translational Cancer Research, 2021).
